Experimental data from different studies.
Each line is one published result; the experiments were not run side by side.
Observed: cell growth or viability

| SMILES | cell line | test | conditions | quantity | value |
| --- | --- | --- | --- | --- | --- |
| COc1cc2nc(N3CCN(C(=O)c4ccco4)CC3)nc(N)c2cc1OC | CNE-2 | MTT | 48 h | IC50 | 34800 nM |
| Nc1ccc(/C=C/C(=O)NCc2cc3cc(-c4ccc(C(=O)N5CCC(F)(F)CC5)cc4)cc(-c4ccc(F)cc4)c3o2)cn1 | ASPC1 | CCK-8 | 72 h | IC50 | 440 nM |
| C=CC(=O)NC1CCN(c2ncc3ncnc(Nc4ccc(Oc5ccc6c(c5)ncn6C)c(C)c4)c3n2)CC1 | EFM-192A | – | – | EC50 | 28.4 nM |
| Cc1cc(/C=C/C#N)cc(C)c1Nc1ccnc(Nc2ccc(C#N)cc2)n1 | CNE-2 | MTT | 48 h | IC50 | 18700 nM |
| CCN1[C@@H](C(=O)NC23CCC(C(=O)O)(CC2)CC3)[C@H](c2cccc(Cl)c2F)[C@]2(C(=O)Nc3cc(Cl)ccc32)C12CCCCC2 | SW982 | resazurin | 72 h | GI50 | 157 nM |
| C=CC(=O)N1CCN(c2nc(=O)n(-c3c(C)ccnc3C(C)C)c3nc(-c4c(O)cccc4F)c(F)cc23)[C@@H](C)C1 | SW756 | ATP luminescence | – | IC50 | 111 nM |
| CC1(C)CCC2(CC1)N[C@@H](C(=O)N[C@@H]1CC[C@@H](C(N)=O)OC1)[C@H](c1ccnc(Cl)c1F)[C@]21C(=O)Nc2cc(Cl)ccc21 | SW982 | resazurin | 72 h | GI50 | 21 nM |
| Nc1ccc(/C=C/C(=O)N2CCc3c(oc4c(-c5ccc(F)cc5)cc(-c5ccc(C(=O)N6CCOCC6)nn5)cc34)C2)cn1 | ASPC1 | CCK-8 | 72 h | IC50 | 870 nM |
| C=C(F)C(=O)N1CCN(c2nc(OC[C@@H]3CCCN3C)nc3c2CCN(c2cccc4cccc(Cl)c24)C3)C[C@@H]1CC#N | ASPC1 | ATP luminescence | – | IC50 | 2010 nM |
| O=C(NO)c1ccc(CNc2nc3cccc(-c4ccc5c(c4)OCO5)n3n2)cc1 | CAKI-1 | SRB | – | GI50 | 660 nM |
